Activity calls are given as the source filed them. The calls are words filed in the database; no cut-off is given here.
Columns and labels:
[1] = target: 5'-AMP-activated protein kinase catalytic subunit alpha-2 (Rattus norvegicus, UniProt Q09137); experiment: (§1) Activation of AMPK in rat L6 cells assessed as increase of [3H]dGlc uptake after 5 hrs; type: cell-based
In short: (§2)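 Fully differentiated L6 myotubes preincubated 24 h in αMEM with 2% FCS and 23.0 mmol/L D-glucose, then 4 h serum-free with 0.5% BSA. Compound or DMSO vehicle given for the indicated times or concentrations. Uptake read after 5 min at room temperature in PBS pH 7.4 with 0.1 mmol/L dGlc and 1.3 μCi/mL [3H]dGlc, by scintillation of SDS lysates. Zero-time basal rate set as 100%; n=6.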

L6 [2] = experiment: Activation of AMPKalpha in rat L6 cells assessed as phosphorylation at Thr172 at 100 uM up to 5 hrs by Western blot analysis; type: cell-based
In short: (§3)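 L6 myotubes exposed for the indicated times to test compound (100 μM in the first series; 50–150 μM in the second) or 4 mM AICAR. Whole-cell lysates immunoblotted for pThr172-AMPKα, AMPKα and α-tubulin; band densities from three independent experiments vs respective controls.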

L6 [3] = experiment: Effect on ATP/AMP ratio in rat L6 cells at >100 uM; type: ADME, cell-based
L6 [4] = experiment: Activation of AMPKalpha in rat L6 cells assessed as phosphorylation at Thr172 at 100 uM after 40 mins by Western blot analysis; type: cell-based; in short: as §3
[5] = target: 5'-AMP-activated protein kinase catalytic subunit alpha-2 (Rattus norvegicus) (UniProt Q09137); experiment: Activation of AMPK in rat L6 cells assessed as increase of [3H]dGlc uptake at 100 uM after 10 to 40 hrs; type: cell-based; in short: as §2
Sequence of 5'-AMP-activated protein kinase catalytic subunit alpha-2 (Rattus norvegicus) (Q09137 whole entry): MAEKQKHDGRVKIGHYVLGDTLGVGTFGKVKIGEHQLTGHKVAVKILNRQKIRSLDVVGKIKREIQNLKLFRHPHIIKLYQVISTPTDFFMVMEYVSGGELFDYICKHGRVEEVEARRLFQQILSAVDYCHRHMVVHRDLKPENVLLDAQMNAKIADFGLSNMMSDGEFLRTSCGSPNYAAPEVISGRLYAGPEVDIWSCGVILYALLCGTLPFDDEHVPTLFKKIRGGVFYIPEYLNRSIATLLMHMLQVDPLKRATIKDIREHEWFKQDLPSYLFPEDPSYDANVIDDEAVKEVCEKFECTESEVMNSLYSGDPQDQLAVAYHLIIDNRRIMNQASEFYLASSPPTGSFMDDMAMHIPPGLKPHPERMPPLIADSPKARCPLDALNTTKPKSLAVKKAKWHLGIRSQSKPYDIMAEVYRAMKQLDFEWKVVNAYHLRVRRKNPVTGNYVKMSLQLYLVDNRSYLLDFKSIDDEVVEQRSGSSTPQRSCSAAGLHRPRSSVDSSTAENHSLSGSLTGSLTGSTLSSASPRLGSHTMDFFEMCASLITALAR

[6] = target: 5'-AMP-activated protein kinase catalytic subunit alpha-2 (Rattus norvegicus) (UniProt Q09137); experiment: as §1; type: cell-based; in short: as §2
[7] = target: 5'-AMP-activated protein kinase catalytic subunit alpha-2 (Rattus norvegicus) (UniProt Q09137); experiment: Activation of AMPK in rat L6 cells assessed as increase of [3H]dGlc uptake at 10 to 200 uM; type: cell-based; details: TDE = time-dependent effect; in short: as §2
[8] = target: 5'-AMP-activated protein kinase catalytic subunit alpha-2 (Rattus norvegicus) (UniProt Q09137); experiment: Activation of AMPK in rat L6 cells assessed as phosphorylation at Thr172 at > 0.5 mmol/L after 5 hrs by Western blot analysis; type: cell-based
[9] = target: 5'-AMP-activated protein kinase catalytic subunit alpha-2 (Rattus norvegicus) (UniProt Q09137); experiment: Activation of AMPK in rat L6 cells assessed as increase of [3H]dGlc uptake at > 0.5 mmol/L after 5 hrs; type: cell-based
[10] = target: 5'-AMP-activated protein kinase catalytic subunit alpha-2 (Rattus norvegicus) (UniProt Q09137); experiment: Activation of AMPK in rat L6 cells assessed as increase of [3H]dGlc uptake at 5 uM after 5 hrs relative to control; type: cell-based; in short: as §2
[11] = target: 5'-AMP-activated protein kinase catalytic subunit alpha-2 (Homo sapiens) (UniProt P54646); experiment: Activation of human recombinant AMPK at 20 uM after 30 mins relative to control
Sequence of 5'-AMP-activated protein kinase catalytic subunit alpha-2 (Homo sapiens) (P54646 whole entry, looked up): as the sequence (Q09137 whole entry) above, with V114M, Q150H, I241V, T348S, M355S, V502F, S505T, N509S, A528V, A549T counted along it
In short: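 Recombinant human full-length AMPK assayed with a commercial luminescent kit. Compound at 20 μM or DMSO vehicle (1% v/v) added to the reaction mix for 30 min at ambient temperature. Activity read by luminometer against a calibration curve; basal activity with DMSO set as 100%.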

[12] = Lipophilicity, log P of the compound; type: physicochemical; details: octanol/water
L6 [13] = experiment: Activation of AMPKalpha in rat L6 cells assessed as phosphorylation at Thr172 at 100 uM after 60 mins by Western blot analysis; type: cell-based; in short: as §3
[14] = target: 5'-AMP-activated protein kinase catalytic subunit alpha-2 (Rattus norvegicus) (UniProt Q09137); experiment: Activation of AMPK in rat L6 cells assessed as increase of [3H]dGlc uptake at 50 uM after 5 hrs relative to control; type: cell-based; in short: as §2
[15] = target: 5'-AMP-activated protein kinase catalytic subunit alpha-2 (Rattus norvegicus) (UniProt Q09137); experiment: Activation of AMPK in rat L6 cells assessed as increase of [3H]dGlc uptake at 100 uM after 5 hrs in absence of insulin; type: cell-based; in short: as §2
[16] = target: 5'-AMP-activated protein kinase catalytic subunit alpha-2 (Rattus norvegicus) (UniProt Q09137); experiment: Activation of AMPK in rat L6 cells assessed as increase of [3H]dGlc uptake at 100 uM after 24 hrs; type: cell-based; in short: as §2
L6 [17] = experiment: Activation of AMPKalpha in rat L6 cells assessed as phosphorylation at Thr172 at 100 uM after 24 hrs by Western blot analysis; type: cell-based; in short: as §3
[18] = target: 5'-AMP-activated protein kinase catalytic subunit alpha-2 (Rattus norvegicus) (UniProt Q09137); experiment: Activation of AMPK in rat L6 cells assessed as increase of [3H]dGlc uptake at 150 uM after 5 hrs relative to control; type: cell-based; in short: as §2
L6 [19] = experiment: Activation of AMPKalpha in rat L6 cells assessed as phosphorylation at Thr172 at 150 uM after 40 mins to 5 hrs by Western blot analysis; type: cell-based; in short: as §3
L6 [20] = experiment: Effect on […] level in rat L6 cells at 3.5 mmol/L after 20 mins in presence of HCGM (reference value: 23 mmol/L); type: ADME, cell-based; details: l6, 20 min, 3500 µM
In short: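 Fully differentiated L6 myotubes preconditioned in medium with 23.0 mmol/L D-glucose, then exposed 20 min. Cells washed in cold 0.15 M Tris-HCl pH 7.75, extracted with ice-cold 0.5% TCA, diluted in Tris-HCl and spun 12,000 rpm, 30 min, 4 °C. Supernatant ATP measured by colorimetric kit, expressed per mg protein. Mean ± SEM; two-tailed t test against untreated 23.0 mmol/L glucose cells.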

Sequence of 5'-AMP-activated protein kinase catalytic subunit alpha-2 (Q09137 whole entry): as the sequence (Q09137 whole entry) above

In the case of `CCC1SC(N)=NC1=O` (centres undefined), the EC50 [1] is reported as 61.5 µM, the Activity (L6 [2]) is reported as “inactive” and the Activity (L6 [3]) is reported as “Toxic”. For the same molecule, the Activity (L6 [4]) was “Active” and the Activity [5] was “inactive”.

With `CCCNC(=O)CSc1nc2ccc(OCC)cc2s1` the Activity [6] was “Dose-dependent effect”, the Activity (L6 [2]) was “Active” and the Activity [7] was “tde”.

In the case of `NC1=NC(=O)/C(=C\C=C\c2ccc([N+](=O)[O-])o2)S1`, the Activity [8] is reported as “Active” and the Activity [9] is reported as “Active”.

With `Cc1cc(-c2ccc(/C=C3/S/C(=N\c4ccc(Cl)c(C(=O)O)c4)NC3=O)o2)c([N+](=O)[O-])cc1C` the Activity [6] was “Dose-dependent effect”, the fold change (FC) [10] was 1.4 and the Activity [7] was “tde”. For the same molecule, the fold change (FC) [11] was 2.04.

`Oc1ccc2nc(S)sc2c1` showed a logP [12] of 1.96.

For `CCOc1ccc2nc(SCCC(=O)O)sc2c1`, the Activity (L6 [13]) was “Active” and the fold change (FC) [14] was 1.8.

With `CCOc1ccc2nc(S)sc2c1` the EC50 [1] was 76.1 µM, the logP [12] was 3.17 and the Activity [15] was “Active”. For the same molecule, the Activity [16] was “Active” and the Activity (L6 [17]) was “Active”.

In the case of `CCOc1ccc2nc(SSc3nc4ccc(OCC)cc4s3)sc2c1`, the Activity [18] is reported as 189% and the Activity (L6 [19]) is reported as “Active”.

For `O=[N+]([O-])c1ccc(O)c([N+](=O)[O-])c1` [2,4-DINITROPHENOL], the Activity (L6 [20]) was 0.42 mmol/mg.

In the case of `Oc1nc2ccc(Br)cc2s1`, the EC50 [1] is reported as 72.9 µM, the Activity [15] is reported as “Active” and the Activity [16] is reported as “Active”. The Activity (L6 [17]) was “Active”.

— ChEMBL document CHEMBL2396611, “Synthesis and mechanism of hypoglycemic activity of benzothiazole derivatives” (J Med Chem, 2013)
